In ChEMBL document CHEMBL1158182, “Antifungal activity of chalcones: a mechanistic study using various yeast strains” (Eur J Med Chem, 2008):
Values after ≈ are worked out from the molar mass of the structure shown.

Legend:
Type in all cases: functional
[1] = system: Saccharomyces cerevisiae; test: Antifungal activity against haploid Saccharomyces cerevisiae D3C by agar dilution method
Outline: (§1)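 MICs by agar dilution on rich YPD medium. Compounds were added from 96% EtOH stocks to give final agar concentrations of 20 to 50 (units as printed in the source). Cells were suspended in water, serially diluted to 10^9, 10^7, 10^5 and 10^3 cells/ml, and spotted onto agar with a metal replicator. Incubation was at 37 °C for H. polymorpha and 30 °C for S. cerevisiae.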

[2] = system: Ogataea angusta; test: Antifungal activity against Hansenula polymorpha CD3 with ade1 leu2 cds3 genotype by agar dilution method
Outline: (§2)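 H. polymorpha strains were tested by agar dilution on rich YPD agar at 37 °C. Compound stocks in 96% EtOH were mixed into the medium to give […]. Cells were suspended in water, serially diluted to 10^9, 10^7, 10^5 and 10^3 cells/ml, and applied to the agar with a metal replicator. MIC was read from growth.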

[3] = system: Kluyveromyces lactis; test: Antifungal activity against Kluyveromyces lactis 1-6A with MATalpha uraA lys arg genotype by agar dilution method
Outline: (§3)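 S. cerevisiae and K. lactis strains were tested by agar dilution on rich YPD agar at 30 °C. Compound stocks in 96% EtOH were added to the medium to give […]. Cells were suspended in water, serially diluted to 10^9–10^3 cells/ml, and plated with a metal replicator. MIC was read from growth.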

[4] = system: Ogataea angusta; test: Antifungal activity against Hansenula polymorpha CRD2 with leu2 CDR2 genotype by agar dilution method; outline: as §2
[5] = system: Saccharomyces cerevisiae; test: Antifungal activity against haploid Saccharomyces cerevisiae 2180 by agar dilution method; outline: as §3
[6] = system: Saccharomyces cerevisiae; test: Antifungal activity against diploid Saccharomyces cerevisiae PV-2 by agar dilution method; outline: as §1
[7] = system: Ogataea angusta; test: Antifungal activity against Hansenula polymorpha AU05 with ade3 ura3 genotype by agar dilution method; outline: as §2
[8] = system: Ogataea angusta; test: Antifungal activity against Hansenula polymorpha CD1 with ade1 leu2 cds1 genotype by agar dilution method; outline: as §2
[9] = system: Saccharomyces cerevisiae; test: Antifungal activity against haploid Saccharomyces cerevisiae YSH1171 by agar dilution method; outline: as §3
[10] = system: Saccharomyces cerevisiae; test: Antifungal activity against haploid Saccharomyces cerevisiae 10560-6B by agar dilution method; outline: as §3
[11] = system: Saccharomyces cerevisiae; test: Antifungal activity against diploid Saccharomyces cerevisiae 1a by agar dilution method; outline: as §3
[12] = system: Ogataea angusta; test: Antifungal activity against Hansenula polymorpha AS1 with arg1 gsh2delta genotype by agar dilution method; outline: as §2
[13] = system: Ogataea angusta; test: Antifungal activity against Hansenula polymorpha CTA1 with leu2 cat1 genotype by agar dilution method; outline: as §1
[14] = system: Kluyveromyces lactis; test: Antifungal activity against Kluyveromyces lactis 2-19B with MATalpha ura lys arg genotype by agar dilution method; outline: as §3
[15] = system: Ogataea angusta; test: Antifungal activity against Hansenula polymorpha R3 with rgh3 genotype by agar dilution method; outline: as §2
[16] = system: Saccharomyces cerevisiae; test: Antifungal activity against diploid Saccharomyces cerevisiae 29a by agar dilution method; outline: as §3
[17] = system: Ogataea angusta; test: Antifungal activity against Hansenula polymorpha 2b with arg1 ade1 leu2 genotype by agar dilution method; outline: as §2
[18] = system: Saccharomyces cerevisiae; test: Antifungal activity against haploid Saccharomyces cerevisiae Sigma 1278b by agar dilution method; outline: as §3
[19] = system: Ogataea angusta; test: Antifungal activity against Hansenula polymorpha CD2 with ade1 leu2 cds2 genotype by agar dilution method; outline: as §2
[20] = system: Ogataea angusta; test: Antifungal activity against Hansenula polymorpha 2a with arg1 leu2 ura3 cys1 genotype by agar dilution method; outline: as §2
[21] = system: Saccharomyces cerevisiae; test: Antifungal activity against haploid Saccharomyces cerevisiae 1169 by agar dilution method; outline: as §3
[22] = system: Ogataea angusta; test: Antifungal activity against Hansenula polymorpha D22 with arg1/arg1 ade1/ADE1 leu2/leu2 URA3/ura3 CYS1/cys1 genotype by agar dilution method; outline: as §2
[23] = system: Ogataea angusta; test: Antifungal activity against Hansenula polymorpha WT1 with ade1 ura3 genotype by agar dilution method; outline: as §2
[24] = system: Saccharomyces cerevisiae; test: Antifungal activity against haploid Saccharomyces cerevisiae 1S by agar dilution method; outline: as §3
[25] = system: Ogataea angusta; test: Antifungal activity against Hansenula polymorpha WT2 with ade1 met6 genotype by agar dilution method; outline: as §2
[26] = system: Ogataea angusta; test: Antifungal activity against Hansenula polymorpha M2 with met2 genotype by agar dilution method; outline: as §2
[27] = system: Kluyveromyces lactis; test: Antifungal activity against Kluyveromyces lactis 2-18B with MATalpha metA1 ura3 leu2 genotype by agar dilution method; outline: as §3
[28] = system: Ogataea angusta; test: Antifungal activity against Hansenula polymorpha MC1 with met2 cys1 genotype by agar dilution method; outline: as §2
[29] = system: Saccharomyces cerevisiae; test: Antifungal activity against diploid Saccharomyces cerevisiae PV-3 by agar dilution method; outline: as §1
[30] = system: Saccharomyces cerevisiae; test: Antifungal activity against haploid Saccharomyces cerevisiae YSH1170 by agar dilution method; outline: as §3
[31] = system: Ogataea angusta; test: Antifungal activity against Hansenula polymorpha M4 with met4 genotype by agar dilution method; outline: as §2
[32] = system: Ogataea angusta; test: Antifungal activity against Hansenula polymorpha WA1 with ade1 leu2 gsh1 genotype by agar dilution method; outline: as §1
[33] = system: Saccharomyces cerevisiae; test: Antifungal activity against haploid Saccharomyces cerevisiae FY4 by agar dilution method; outline: as §3

| SMILES | MIC [2] | MIC [3] | MIC [4] | MIC [5] | MIC [7] | MIC [8] | MIC [9] | MIC [10] | MIC [11] | MIC [12] | MIC [14] | MIC [15] | MIC [16] | MIC [17] | MIC [18] | MIC [19] | MIC [20] | MIC [21] | MIC [22] | MIC [23] | other results |
| --- | --- | --- | --- | --- | --- | --- | --- | --- | --- | --- | --- | --- | --- | --- | --- | --- | --- | --- | --- | --- | --- |
| O=C(/C=C/c1cccc(O)c1)c1ccccc1 [3-HYDROXY CHALCONE] | 25 µg/mL (≈ 111 µM) | < 20 µg/mL | 20 µg/mL (≈ 89.2 µM) | 25 µg/mL (≈ 111 µM) | 35 µg/mL (≈ 156 µM) | 25 µg/mL (≈ 111 µM) | 20 µg/mL (≈ 89.2 µM) | 25 µg/mL (≈ 111 µM) | 25 µg/mL (≈ 111 µM) | 20 µg/mL (≈ 89.2 µM) | < 20 µg/mL | 20 µg/mL (≈ 89.2 µM) | 25 µg/mL (≈ 111 µM) | 25 µg/mL (≈ 111 µM) | 25 µg/mL (≈ 111 µM) | 25 µg/mL (≈ 111 µM) | 25 µg/mL (≈ 111 µM) | 30 µg/mL (≈ 134 µM) | 25 µg/mL (≈ 111 µM) | 35 µg/mL (≈ 156 µM) | MIC [1]: 25 µg/mL (≈ 111 µM); MIC [6]: 25 µg/mL (≈ 111 µM); MIC [13]: 35 µg/mL (≈ 156 µM); MIC [24]: 25 µg/mL (≈ 111 µM); MIC [25]: 25 µg/mL (≈ 111 µM); MIC [26]: 25 µg/mL (≈ 111 µM); MIC [27]: < 20 µg/mL; MIC [28]: 20 µg/mL (≈ 89.2 µM); MIC [29]: 25 µg/mL (≈ 111 µM); MIC [30]: 25 µg/mL (≈ 111 µM); MIC [31]: 30 µg/mL (≈ 134 µM); MIC [32]: < 20 µg/mL; MIC [33]: 25 µg/mL (≈ 111 µM) |
| COc1cc(/C=C/C(=O)c2ccc(Cl)cc2)cc(OC)c1O | > 40 µg/mL | > 40 µg/mL | > 40 µg/mL | > 40 µg/mL | > 40 µg/mL | > 40 µg/mL | > 40 µg/mL | > 40 µg/mL | > 40 µg/mL | > 40 µg/mL | > 40 µg/mL | > 40 µg/mL | > 40 µg/mL | > 40 µg/mL | > 40 µg/mL | > 40 µg/mL | > 40 µg/mL | > 40 µg/mL | > 40 µg/mL | > 40 µg/mL | MIC [24]: > 40 µg/mL; MIC [25]: > 40 µg/mL; MIC [26]: > 40 µg/mL; MIC [27]: > 40 µg/mL; MIC [28]: > 40 µg/mL; MIC [30]: > 40 µg/mL; MIC [31]: > 40 µg/mL; MIC [33]: > 40 µg/mL |
| COc1ccc(/C=C/C(=O)c2ccc(Cl)cc2)cc1 | > 40 µg/mL | > 40 µg/mL | > 40 µg/mL | > 40 µg/mL | > 40 µg/mL | > 40 µg/mL | > 40 µg/mL | > 40 µg/mL | > 40 µg/mL | > 40 µg/mL | > 40 µg/mL | > 40 µg/mL | > 40 µg/mL | > 40 µg/mL | > 40 µg/mL | > 40 µg/mL | > 40 µg/mL | > 40 µg/mL | > 40 µg/mL | > 40 µg/mL | MIC [24]: > 40 µg/mL; MIC [25]: > 40 µg/mL; MIC [26]: > 40 µg/mL; MIC [27]: > 40 µg/mL; MIC [28]: > 40 µg/mL; MIC [30]: > 40 µg/mL; MIC [31]: > 40 µg/mL; MIC [33]: > 40 µg/mL |
